ChEMBL document CHEMBL1124884, “Potent renin inhibitory peptides containing hydrophilic end groups” (J Med Chem, 1990)
In brackets after ≈: the same amount, converted by molar mass. *1 amine or outer side, *2 acyl side, *3 side chain or, on linkers, in order; H or OH if unused. Where a SMILES comes first, the peptide text is derived from it. [ ]: non-standard residue; d: D form. The star is where a group is joined. Leuψ((S)CH(OH)CH2)dVal = CC(C)C[C@H](N[*:1])[C@@H](O)C[C@@H](C(=O)[*:2])C(C)C; X2 = OC[C@H]1O[C@H](O)[C@H](N*)[C@@H](O)[C@H]1O; NMeH = CN[C@@H](Cc1c[nH]cn1)C(=O)O; NHCH2(2-pyridyl) = c1ccc(CN*)nc1; NHC(CH2OH)3 = OCC(CO)(CO)N*; Boc = CC(C)(C)OC(=O)*; CO = O=C([*:1])[*:2]

How the values were obtained:
[1] = target: Renin (Homo sapiens) (UniProt P00797); assay: Maximum hypotensive activity, the magnitude of the human renin dependent blood pressure component was measured. (administered perorally)
[2] = target: Renin (Homo sapiens) (UniProt P00797); assay: Maximum hypotensive activity, the magnitude of the human renin dependent blood pressure component was measured (administered intravenously.)
[3] = Solubility in water at 25 degrees Centigrade; type: physicochemical; conditions: read-out: S
In short: (§1)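 Visual estimate: compound added to distilled water in a series of clear tubes at 1-100 mg/mL, tubes shaken, observed first at 25 °C and again after 30 min in a 37 °C water bath.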

[4] = target: Renin (Homo sapiens) (UniProt P00797); assay: Tested in vitro for inhibitory activity against plasma renin in human plasma
[5] = Solubility in water at 37 degrees Centigrade; type: physicochemical; conditions: read-out: S
In short: as §1

Chain of Renin (Homo sapiens) (P00797 whole entry, looked up): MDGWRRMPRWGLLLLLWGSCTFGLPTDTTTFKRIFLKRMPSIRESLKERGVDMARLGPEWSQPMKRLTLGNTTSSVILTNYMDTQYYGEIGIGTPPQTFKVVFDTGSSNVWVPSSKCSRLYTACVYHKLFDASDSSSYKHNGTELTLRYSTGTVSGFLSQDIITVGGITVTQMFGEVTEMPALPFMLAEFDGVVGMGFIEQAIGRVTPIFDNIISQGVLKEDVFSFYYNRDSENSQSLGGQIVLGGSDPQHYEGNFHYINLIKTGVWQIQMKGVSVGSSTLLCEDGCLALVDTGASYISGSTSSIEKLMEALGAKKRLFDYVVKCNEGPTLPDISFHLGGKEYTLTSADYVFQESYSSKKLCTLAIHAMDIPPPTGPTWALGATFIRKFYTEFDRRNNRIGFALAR

Row | solubility [3] [µg/mL] | IC50 [4] [nM] | solubility [5] [µg/mL] | SMILES | Hypotensive activity [1] [mmHg] | Hypotensive activity [2] [mmHg]
1 | – | – | – | CC[C@H](C)[C@H](NC(=O)[C@H](C[C@H](O)[C@H](CC(C)C)NC(=O)[C@H](Cc1c[nH]cn1)N(C)C(=O)[C@H](Cc1ccccc1)NC(=O)[C@@H]1CCCN1C(=O)N[C@@H]1[C@@H](O)[C@@H](O)[C@@H](CO)O[C@@H]1O)C(C)C)C(=O)NCc1ccccn1 ({X2-CO}-PF[NMeH][Leuψ((S)CH(OH)CH2)dVal]I-{NHCH2(2-pyridyl)}) | 37 | 36
2 | < 1000 | 0.26 | < 1000 | CC[C@H](C)[C@H](NC(=O)[C@H](C[C@H](O)[C@H](CC(C)C)NC(=O)[C@H](Cc1c[nH]cn1)N(C)C(=O)[C@H](Cc1ccccc1)NC(=O)[C@@H]1CCCN1C(=O)OC(C)(C)C)C(C)C)C(=O)NCc1ccccn1 (Boc-PF[NMeH][Leuψ((S)CH(OH)CH2)dVal]I-{NHCH2(2-pyridyl)}) | 24 | 25
3 | < 2000 | 0.49 | < 2000 | CC[C@H](C)[C@H](NC(=O)[C@H](C[C@H](O)[C@H](CC(C)C)NC(=O)[C@H](Cc1cnc[nH]1)N(C)C(=O)[C@H](Cc1ccccc1)NC(=O)[C@@H]1CCCN1C(=O)N[C@@H]1[C@@H](O)[C@@H](O)[C@@H](CO)O[C@@H]1O)C(C)C)C(=O)NCc1ccccn1 ({X2-CO}-PF[NMeH][Leuψ((S)CH(OH)CH2)dVal]I-{NHCH2(2-pyridyl)}) | – | –
4 | 1000 (≈ 1020 µM) | 0.33 | 1000 (≈ 1020 µM) | CC[C@H](C)[C@H](NC(=O)[C@H](C[C@H](O)[C@H](CC(C)C)NC(=O)[C@H](Cc1c[nH]cn1)N(C)C(=O)[C@H](Cc1ccccc1)NC(=O)[C@@H]1CCCN1C(=O)NC(CO)(CO)CO)C(C)C)C(=O)NCc1ccccn1 ({NHC(CH2OH)3-CO}-PF[NMeH][Leuψ((S)CH(OH)CH2)dVal]I-{NHCH2(2-pyridyl)}) | 38 | 40
5 | 1000 (≈ 1060 µM) | 0.26 | < 1000 | CC[C@H](C)[C@H](NC(=O)[C@H](C[C@H](O)[C@H](CC(C)C)NC(=O)[C@H](Cc1c[nH]cn1)N(C)C(=O)[C@H](Cc1ccccc1)NC(=O)[C@@H]1CCCN1C(=O)OC(C)(C)C)C(C)C)C(=O)NC(CO)(CO)CO (Boc-PF[NMeH][Leuψ((S)CH(OH)CH2)dVal]I-{NHC(CH2OH)3}) | 35 | 30
